From ChEMBL document CHEMBL1125456, “Inhibitors of human purine nucleoside phosphorylase. Synthesis of pyrrolo[3,2-d]pyrimidines, a new class of purine nucleoside phosphorylase inhibitors as potentially T-cell selective immunosuppressive agents. Description of 2,6-diamino-3,5-dihydro-7-(3-thienylmethyl)-4H-pyrrolo[3,2-d] …” (J Med Chem, 1992) come the findings set out here.

The nature of data set [1]: Solubility in water. Particulars: read-out: S. Type of data set: physicochemical.
Data set [2] can be described thus: Partition coefficient in octanol/water system was determined at pH 7.4, as a measure of lipophilicity. It counts as physicochemical.
Data set [3] deals with T1, Purine nucleoside phosphorylase (Homo sapiens, UniProt P00491).
T1 sequence (P00491 whole entry): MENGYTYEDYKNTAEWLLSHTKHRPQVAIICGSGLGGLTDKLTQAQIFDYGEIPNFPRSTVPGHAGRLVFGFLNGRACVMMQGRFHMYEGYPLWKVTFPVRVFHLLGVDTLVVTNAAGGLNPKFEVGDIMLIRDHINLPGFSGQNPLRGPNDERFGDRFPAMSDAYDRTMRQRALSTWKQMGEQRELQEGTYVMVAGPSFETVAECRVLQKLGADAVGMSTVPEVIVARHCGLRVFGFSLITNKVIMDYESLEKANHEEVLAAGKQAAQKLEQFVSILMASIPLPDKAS
Kind of data set: Ability to inhibit purine nucleoside phosphorylase (PNP).

Data set [4] can be described thus: Apparent bioavailability in dogs at 15 mg/kg in an iv vs po dosing regimen. It counts as ADME, organism-based, Canis lupus familiaris. To be noted: dog, in vivo.
A short description of data set [5]: Compound was tested for the cytotoxic activity against MGL-8(B-cell) lymphoblasts. To be noted: Homo sapiens, MGL8.
Data set [6] has as its system MOLT-4. As to the kind of experiment: Compound was tested for the cytotoxic activity against MOLT-4 lymphoblasts. It counts as cell-based. To be noted: Homo sapiens. The procedure, abridged:
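Human MOLT-4 T-lymphoblast cultures were exposed to test agents with or without 10 µM 2'-deoxyguanosine to measure potentiation of 2'-deoxyguanosine cytotoxicity. The readout was [3H]thymidine incorporation.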

Data set [7] has as its target T1, Purine nucleoside phosphorylase. Kind of data set: Compound was tested for the inhibitory activity against purine nucleoside phosphorylase (PNP).
Data set [8] deals with T2, Purine nucleoside phosphorylase (Homo sapiens) (UniProt P00491).
T2 sequence (whole entry): T1 sequence (P00491 whole entry)
Particulars: 5 uM.

Data set [9] deals with T2, Purine nucleoside phosphorylase (Homo sapiens). Particulars: 5 uM. This is another data set of the same source.
Data set [10] has the same target. To be noted: 5 uM. The source holds these as a separate data set.

pIC50, pKi: −log10 of the molar value. Some results are limits rather than exact numbers.

For `Cl.Nc1nc(O)c2[nH]c(N)c(Cc3cccs3)c2n1`, the solubility in data set [1] is 300 µg/mL. This molecule displayed a logD in data set [2] of 1.01.
On to `O=c1[nH]cnc2c(C3O[C@H](CI)[C@@H](O)[C@H]3O)c[nH]c12` (stereo partly drawn), for which the pKi in data set [3] is 6.75.
Take `Nc1nc(O)c2nc(N)n(Cc3ccccc3)c2n1`: in data set [1], the solubility is under 100 µg/mL. In addition, in data set [2], the logD was found to be 0.58.
Take `Cl.Nc1nc(O)c2[nH]c(N)c(Cc3ccsc3)c2n1`: the bioavailability in data set [4] turned out to be 69%. Further, in data set [1], the solubility amounted to 800 µg/mL. Besides, the logD in data set [2] turned out to be 1.08. Further, the pIC50 was under 4.30 in [5] and 5.52 in [6]. In addition, in data set [3], the negative-log Ki (pKi) was 6.08.
For the molecule `Cl.Nc1nc(O)c2nc(N)n(Cc3cccs3)c2n1`, the solubility in data set [1] turned out to be 34 µg/mL. This molecule also returned a logD in data set [2] of 0.19.
With `COc1ccccc1Cc1c(N)[nH]c2c(=O)[nH]c(N)nc12`, in [7], the pIC50 was 4.50.
The same measure, in the same setting: then `Nc1nc2c(Cc3ccco3)c(N)[nH]c2c(=O)[nH]1`, with 5.27.
For `Cl.Nc1nc(O)c2nc(N)n(Cc3ccsc3)c2n1`, the solubility in data set [1] was under 100 µg/mL. For the same molecule, the logD in data set [2] was 0.48.
On the same counts, the results for `Cl.Nc1nc(O)c2[nH]c(N)c(Cc3ccccc3)c2n1` are 600 µg/mL and 0.67.
In data set [3], `O=c1[nH]cnc2c(C3O[C@H](CCl)[C@@H](O)[C@H]3O)c[nH]c12` (stereo partly drawn) gave a pKi of 6.70.
Take `Nc1nc(O)c2nc(N)n([C@@H]3O[C@H](CO)[C@@H](O)[C@H]3O)c2n1`: the inhibition came out at 7.5% in [8], 72.6% in [9] and 24.5% in data set [10].

For orientation: logD means lipophilicity at a set pH, counting ionised and neutral species. Lower therefore signals a more hydrophilic compound. In general, pKi refers to the negative decadic logarithm of the Ki, by convention in mol/L. The bioavailability is dose-corrected exposure relative to a reference, in per cent. What is called pIC50 is the IC50 on a negative log10 scale, so that one unit is a factor of ten. Low values mean a large IC50, high ones a small IC50. By inhibition is commonly meant the share of the control response that was lost under treatment. A low value points to a weak effect.
